# PubChem BioAssay AID504383 (The Scripps Research Institute Molecular Screening Center, 2011)
# The campaign covered roughly 2,500 compounds. About 1,200 (48%) were called active.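 The calls were made as follows: active = mean activation above the low control average plus 3 SD, as set in the primary screen (cut at about 12% in these data); inactive = the rest.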 The set was probably picked from earlier hits. This is one part of the list.
# Molecular target: Troponin I, cardiac muscle (Homo sapiens) + Troponin T, cardiac muscle (Homo sapiens) + Troponin C, slow skeletal and cardiac muscles (Homo sapiens) (UniProt P19429+P45379+P63316)
# Test: calcium sensitizers of cardiac thin filaments – biochemical, IANBD-TnC fluorescence, triplicate, confirmation (AID 504383);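 also: 0% = DMSO at 0.472 mM calcium and 100% = DMSO at 2.9 mM calcium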
# Settings: IANBD-labeled cardiac RTF, Ca2+ sensitivity fluorescence; at 7.2 µM; active compounds read high; scaled from EC20 to saturating calcium; tested at EC20 calcium, 0.472 mM
# Procedure, shortened: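 Test system: labelled regulated thin filament protein complex. Dosing: single nominal compound dose of 7.2 µM. Benchmarks: EC20 and EC100 calcium wells. Read-out basis: fluorescence gain scaled between EC20 and EC100 calcium controls. Probe or stimulus: submaximal calcium at 0.472 mM (EC20). Technique: fluorescence. Times: 15 min compound exposure, 25 °C.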
row,SMILES,activation
1,Cc1occc1C(=O)Nc1cccc([N+](=O)[O-])c1,30.8% (active)
2,CCOc1ccc(Nc2nc(N)c([N+](=O)[O-])c(NCc3ccccc3)n2)cc1,7.49% (inactive)
3,N#C/C(=C\c1coc2ccc(O)cc2c1=O)C(=O)Nc1nc2ccccc2s1,12.6% (active)
4,O=[N+]([O-])c1ccc(/C=C/C2=NN(c3ccccc3)C(c3ccco3)C2)cc1 (stereo not drawn),31.7% (active)
5,CCC(=O)N1CCC2(CC1)Oc1ccc(Cl)cc1C(=O)C21CC(c2cccnc2)=NO1 (stereo not drawn),19.6% (active)
6,Cc1ccc(C(=O)NN2C(=O)/C(=C/c3cn(C)c4ccccc34)SC2=S)cc1,19.4% (active)
7,COc1ccc(OCC(=O)OCCNC(=O)c2cccnc2)cc1,5.53% (inactive)
8,O=C(C1=NN(c2ccccc2)C2C(=O)N(c3ccc(Cl)cc3)C(=O)C12)c1ccccc1 (stereo not drawn),2.79% (inactive)
9,NC(=O)C1(NC(=O)[C@@H]2CC3(CC(c4cccc(NC(=O)[C@@H]5CCC(=O)N5)c4)=NO3)CN2C(=O)c2ccccc2)CC1 (stereo partly drawn),9.17% (inactive)
10,O=c1cc(CN2CCCc3ccccc32)nc2sccn12,5.39% (inactive)
11,C=C1C(=O)O[C@@]23[C@H]1CC[C@@H](C)[C@@H]2CC[C@@]1(C)O[C@@H]31,11.9% (active)
12,COCCN(CCOC)Cc1c(O)ccc2c1O/C(=C\c1ccc(C)o1)C2=O,3.93% (inactive)
13,Cc1ccc(NC(=O)/C(C#N)=C/c2ccc(C)s2)c(C)c1,-3.42% (inactive)
14,COC(=O)N/N=C/c1cccnc1,2.85% (inactive)
15,COc1ccc(C(=O)/C=C/c2cn(CC(O)CN3CCN(C)CC3)c3ccccc23)cc1OC (stereo not drawn),133% (active)
16,Cc1cc(C(=O)NNC(=S)NCc2ccccc2)cs1,7.2% (inactive)
17,C=C[C@@](C)(O)CC[C@@H]1[C@@]2(C)CCCC(C)(C)[C@@H]2CC[C@@]1(C)O,6.12% (inactive)
18,CCN1C(=O)c2cccc3c(NC(=O)c4ccc5c(c4)OCCO5)ccc1c23,1730% (active)
19,CCOC(=O)C(C)Sc1nnc(Cc2cc(=O)[nH]c(=O)[nH]2)n1-c1ccc(Cl)cc1 (stereo not drawn),10.2% (inactive)
20,O=C(CCc1nc2sc3c(c2c(=O)[nH]1)CCCC3)Nc1ccccc1Cl,84.3% (active)

row,SMILES,activation
1,CCOC(=O)/C(=C/C1=CC(=C/N(C)C)/C(=O)O1)C(C)=O,87.4% (active)
2,O=[n+]1c2c(n([O-])c3cc(F)c(N4CCCC4)cc31)CCC2,92% (active)
3,CC(Sc1nnc(NCc2ccccc2)s1)C(=O)Nc1ccc2c(c1)C(=O)c1ccccc1C2=O (stereo not drawn),137% (active)
4,Cc1nc(NC(=O)c2ccccc2[N+](=O)[O-])sc1C(=O)N(C)C,11.2% (inactive)
5,COc1ccccc1N1C(C)=CC(=C(C#N)c2nc3ccccc3s2)C=C1C,11.1% (inactive)
6,CC1CCN(c2ccc3c(c2)S(=O)(=O)c2cccc(C(=O)NC4CCCCC4)c2C3=O)CC1,1.22% (inactive)
7,CCc1ccc2c(COC(=O)CNS(=O)(=O)c3ccc(NC(C)=O)cc3)cc(=O)oc2c1,34.8% (active)
8,CC(C)c1nnc(N2C(=O)C(O)=C(C(=O)c3cccs3)C2c2ccccc2)s1 (stereo not drawn),7.93% (inactive)
9,Cn1nc(NC(=O)C2CCC2C(=O)O)c2c(F)cccc21 (stereo not drawn),52.9% (active)
10,Cc1ccccc1N1C(=O)c2cccc3c(N(C)CCO)ccc(c23)C1=O,11.1% (inactive)
11,O=C1c2c(O)cc(O)cc2O[C@@]12c1c(cc(O)c3c1O[C@H](c1ccc(O)cc1)[C@@H](O)C3)O[C@@H]2c1ccc(O)cc1,5.77% (inactive)
12,Nc1ccc2nc(-c3ccccc3)cnc2c1,83.1% (active)
13,CCC(C(=O)O)N1C(=O)/C(=C/c2cccn2C)SC1=S (stereo not drawn),52.1% (active)
14,O=C1CC(/C=C/c2ccco2)=Nc2ccccc2N1,7.68% (inactive)
15,CC(C)/C=C1\CC/C(=C\c2ccc(N(C)C)cc2)C1=O,5.2% (inactive)
16,COc1cc(/C=C2\Oc3cc(O)ccc3C2=O)ccc1O,-0.13% (inactive)
17,O=C(O)/C=C/C(=O)NCc1csc2ccccc12,278% (active)
18,Nc1c(C(=O)Nc2ccccc2F)sc2nc(Cc3ccccc3)cc(C(F)(F)F)c12,7.05% (inactive)
19,O=C1NC(=NCc2ccccc2)S/C1=C\c1ccccc1,50.1% (active)
20,O=C(NCC(=O)N(Cc1cccs1)C(C(=O)NC1CCCCC1)c1ccncc1)c1ccco1 (stereo not drawn),3.25% (inactive)

row,SMILES,activation
1,Cc1ccc(-c2nc(C)sc2CC(=O)O)cc1,28.5% (active)
2,O=C(C1=NN(c2ccccc2)C2C(=O)N(c3ccccc3)C(=O)C12)c1ccccc1 (stereo not drawn),3.95% (inactive)
3,CC1=C(C#N)C(=O)OC(C)(C)C1,10.4% (inactive)
4,CC1(C)CC2CC(C)(CN2C(=S)Nc2ccccc2F)C1 (stereo not drawn),3.28% (inactive)
5,CCn1c(SCC(=O)c2ccc(Cl)cc2)nnc1C(C)C,13.2% (active)
6,Cc1cc(=O)oc(C)c1C(=O)Nc1ccc2ncccc2c1,6.03% (inactive)
7,CCOc1ccc2ccccc2c1CNCCN1CCOCC1,27% (active)
8,CC(C)NC(=O)/C(C#N)=C\c1ccc(N(C)C)o1,215% (active)
9,COc1ccc2[nH]c(C(=O)N3CCC(Cc4ccccc4)CC3)cc2c1,13.6% (active)
10,CCOc1c2ccc(C(=O)NCCc3cccs3)cc2nn1CC,9.3% (inactive)
11,N#CC1=C(N)OC2=C(CC/C2=C\c2ccccc2)C1c1ccccc1 (stereo not drawn),36.3% (active)
12,Cn1c(C(=O)NCCCN2CCCCCC2)cc2c(=O)n(C)c3ccccc3c21,18.9% (active)
13,CCOCCc1nnc(NC(=O)COC)s1,3.67% (inactive)
14,CN(C)c1ccc(/C=C2\SC(=S)N(Nc3ncc(C(F)(F)F)cc3Cl)C2=O)cc1,7.16% (inactive)
15,COc1ccc(O)c(/C=N/c2nc3ccccc3n2C)c1,10.8% (inactive)
16,CN(N=Nc1ccc([N+](=O)[O-])cc1)c1ccccc1,36.2% (active)
17,O=C(c1ccc(COc2ccccc2Br)o1)N1N=C(C(F)F)CC1(O)C(F)F (stereo not drawn),34.5% (active)
18,COC(=O)c1ccc(S(=O)(=O)N(CCO)Cc2ccccc2)n1C,6.61% (inactive)
